In ChEMBL document CHEMBL1156157, “1,7-Disubstituted oxyindoles are potent and selective EP(3) receptor antagonists” (Bioorg Med Chem Lett, 2010):

Experiments:
[1] = molecular target: T1, Prostaglandin E2 receptor EP3 subtype (Homo sapiens, UniProt P43115); assay: Displacement of [3H]PGE2 from human EP3 receptor in buffer
T1 sequence (P43115 whole entry): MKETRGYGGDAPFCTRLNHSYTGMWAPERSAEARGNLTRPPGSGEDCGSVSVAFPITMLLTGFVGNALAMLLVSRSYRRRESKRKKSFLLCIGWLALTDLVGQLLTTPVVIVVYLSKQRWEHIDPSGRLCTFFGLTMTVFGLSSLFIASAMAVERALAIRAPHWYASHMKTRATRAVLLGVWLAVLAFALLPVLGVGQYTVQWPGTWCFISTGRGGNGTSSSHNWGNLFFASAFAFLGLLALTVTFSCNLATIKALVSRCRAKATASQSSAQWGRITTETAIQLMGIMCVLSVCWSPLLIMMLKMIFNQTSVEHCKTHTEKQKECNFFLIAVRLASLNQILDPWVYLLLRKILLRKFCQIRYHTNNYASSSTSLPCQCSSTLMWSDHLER

[2] = Metabolic stability in human liver microsomes assessed as parent compound remaining after 30 mins; format: ADME, Microsome; conditions: read-out: Stability
Summary of the method: (§1)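 Compounds incubated with liver microsomes from human, rat, mouse, dog or monkey. Read-out is percent parent compound remaining at 30 min of incubation.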

[3] = Metabolic stability in rat liver microsomes assessed as parent compound remaining after 30 mins; format: ADME, Microsome; conditions: read-out: Stability; summary of the method: as §1
[4] = species: Rattus norvegicus; assay: Antithrombotic activity in rat assessed as platelet aggregation; format: functional
Summary of the method: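 Functional EP3 antagonism measured in a rat platelet aggregation assay. Values reported as EC50 in nM.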

[5] = molecular target: T1, Prostaglandin E2 receptor EP3 subtype; assay: Displacement of [3H]PGE2 from human EP3 receptor in presence of 10% human serum
[6] = Metabolic stability in mouse liver microsomes assessed as parent compound remaining after 30 mins; format: ADME, Microsome; conditions: read-out: Stability; summary of the method: as §1
[7] = molecular target: Cytochrome P450 3A4 (Homo sapiens, UniProt P08684); assay: Inhibition of human CYP3A4 using 7-benzyloxy-4-trifluoromethylcoumarin as substrate; format: ADME
Summary of the method: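 Inhibition of human CYP3A4 with 7-benzyloxy-4-trifluoromethylcoumarin (BFC) as substrate. Values given as IC50.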

Sequence of Cytochrome P450 3A4 (P08684 whole entry): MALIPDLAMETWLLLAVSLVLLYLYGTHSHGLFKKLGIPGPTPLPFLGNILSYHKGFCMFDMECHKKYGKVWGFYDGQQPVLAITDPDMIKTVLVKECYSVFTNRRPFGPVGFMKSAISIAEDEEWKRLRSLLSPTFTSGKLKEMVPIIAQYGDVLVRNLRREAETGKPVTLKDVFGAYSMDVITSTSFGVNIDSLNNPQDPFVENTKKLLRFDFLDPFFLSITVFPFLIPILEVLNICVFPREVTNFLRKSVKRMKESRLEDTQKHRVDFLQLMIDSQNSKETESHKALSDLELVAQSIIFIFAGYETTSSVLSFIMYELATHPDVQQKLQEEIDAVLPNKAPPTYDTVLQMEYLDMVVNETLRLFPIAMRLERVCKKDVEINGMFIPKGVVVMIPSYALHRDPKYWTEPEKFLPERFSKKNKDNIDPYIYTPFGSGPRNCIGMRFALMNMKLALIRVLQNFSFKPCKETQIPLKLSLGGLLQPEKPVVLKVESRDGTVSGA

IC50 [1]	remaining at 0.5 h [2]	remaining at 0.5 h [3]	EC50 [4]	IC50 [5]	remaining at 0.5 h [6]	inhibition (INH) [7]	IC50 [4]	SMILES
23.6 nM								O=C(/C=C/c1cccc2c1N(Cc1ccc3ccccc3c1)C(=O)C2)NS(=O)(=O)c1cccs1
0.3 nM	73.9%	62.5%	1090 nM	10.2 nM				O=C(/C=C/c1cccc2c1N(Cc1ccc3ccccc3c1)C(=O)C2)NS(=O)(=O)c1cc(F)c(F)cc1F
0.4 nM	65.9%	43%	246 nM	6.9 nM	13.2%			O=C(/C=C/c1cccc2c1N(Cc1ccc3ccccc3c1)C(=O)C2)NS(=O)(=O)c1ccc(F)c(F)c1
0.5 nM	66.5%	46%		5.2 nM	15.7%			O=C(/C=C/c1cccc2c1N(Cc1ccc3ccccc3c1)C(=O)C2)NS(=O)(=O)c1ccc(Cl)c(Cl)c1
0.6 nM	56.8%	29.8%	405 nM	8.1 nM	7.8%			O=C(/C=C/c1cccc2c1N(Cc1ccc3ccccc3c1)C(=O)C2)NS(=O)(=O)c1cccc(Cl)c1
0.9 nM				47.8 nM				O=C(/C=C/c1cccc2c1N(Cc1ccc(F)c(F)c1)C(=O)C2)NS(=O)(=O)c1ccc(F)c(F)c1
0.4 nM				35.5 nM				O=C(/C=C/c1cccc2c1N(Cc1ccc(F)c(F)c1)C(=O)C2)NS(=O)(=O)c1cccc(Cl)c1
11.6 nM				187 nM				O=C(/C=C/c1cccc2c1N(Cc1ccc3ccccc3c1)C(=O)C2(CO)CO)NS(=O)(=O)c1ccc(F)c(F)c1
0.4 nM	24.8%	13.1%		2.8 nM	5.63%			CC1C(=O)N(Cc2ccc3ccccc3c2)c2c(/C=C/C(=O)NS(=O)(=O)c3cccc(Cl)c3)cccc21 (stereo not drawn)
0.6 nM	36.4%	10.3%		4.1 nM	5.83%			CC1C(=O)N(Cc2ccc3ccccc3c2)c2c(/C=C/C(=O)NS(=O)(=O)c3ccc(Cl)c(Cl)c3)cccc21 (stereo not drawn)
13.7 nM				260 nM				O=C(/C=C/c1cccc2c1N(Cc1ccc3ccccc3c1)C(=O)C2=O)NS(=O)(=O)c1cccs1
0.7 nM	54.3%	23.5%	137 nM	3.3 nM	39.1%			O=C(/C=C/c1cccc2c1N(Cc1ccc(Cl)cc1Cl)C(=O)C2)NS(=O)(=O)c1ccc(F)c(F)c1
12.3 nM				15 nM				O=C(/C=C/c1cccc2c1N(Cc1ccc3ccccc3c1)C(=O)C2=O)NS(=O)(=O)c1cc(Cl)c(Cl)s1
1.6 nM				33.9 nM				O=C(/C=C/c1cccc2c1N(Cc1ccc3ccccc3c1)C(=O)C2=O)NS(=O)(=O)c1ccc(F)cc1
0.6 nM				20 nM				CC1C(=O)N(Cc2ccc3ccccc3c2)c2c(/C=C/C(=O)NS(=O)(=O)c3ccc(F)c(F)c3)cccc21 (stereo not drawn)
7.9 nM				82.4 nM				O=C(/C=C/c1cccc2c1N(Cc1ccc3ccccc3c1)C(=O)C21OCCO1)NS(=O)(=O)c1cc(Cl)c(Cl)s1
0.5 nM	50.4%	21%	290 nM	9.4 nM	33.9%			O=C(/C=C/c1cccc2c1N(Cc1ccc(Cl)cc1Cl)C(=O)C2)NS(=O)(=O)c1cccc(Cl)c1
0.3 nM				55.4 nM				O=C(/C=C/c1cccc2c1N(Cc1ccc(F)c(F)c1)C(=O)C2)NS(=O)(=O)c1ccc(Cl)c(Cl)c1
1 nM				12.7 nM				O=C(/C=C/c1cccc2c1N(Cc1ccc3ccccc3c1)C(=O)C2=O)NS(=O)(=O)c1ccc(Cl)c(Cl)c1
1.2 nM	53.3%	26.8%	316 nM	3.3 nM	56.1%			O=C(/C=C/c1cccc2c1N(Cc1ccc(Cl)cc1Cl)C(=O)C2)NS(=O)(=O)c1ccc(Cl)c(Cl)c1

Further lines, the compound ahead of its results:

SMILES	IC50 [1]	remaining at 0.5 h [2]	remaining at 0.5 h [3]	EC50 [4]	IC50 [5]	remaining at 0.5 h [6]	inhibition (INH) [7]	IC50 [4]
CC1C(=O)N(Cc2ccc(Cl)cc2Cl)c2c(/C=C/C(=O)NS(=O)(=O)c3cccc(Cl)c3)cccc21 (stereo not drawn)	0.5 nM	49.5%	23.6%		6.8 nM	7.26%		
O=C(/C=C/c1cccc2c1N(Cc1ccc(Cl)cc1Cl)C(=O)C2=O)NS(=O)(=O)c1cc(Cl)c(Cl)s1	6.5 nM				136 nM			
CC1C(=O)N(Cc2ccc(Cl)cc2Cl)c2c(/C=C/C(=O)NS(=O)(=O)c3cc(F)c(F)cc3F)cccc21 (stereo not drawn)	0.5 nM	48.4%	22.4%		4.3 nM	4.85%		
O=C(/C=C/c1cccc2c1N(Cc1ccc3ccccc3c1)C(=O)C2(CO)CO)NS(=O)(=O)c1cc(Cl)c(Cl)s1	2.3 nM				243 nM			
CC1C(=O)N(Cc2ccc(Cl)cc2Cl)c2c(/C=C/C(=O)NS(=O)(=O)c3cccs3)cccc21 (stereo not drawn)	2.4 nM				660 nM			
CC1C(=O)N(Cc2ccc(Cl)cc2Cl)c2c(/C=C/C(=O)NS(=O)(=O)c3cc(Cl)c(Cl)s3)cccc21 (stereo not drawn)	3.4 nM			47 nM	23.9 nM			
O=C(/C=C/c1cccc2c1N(Cc1ccc(Cl)cc1Cl)C(=O)C2)NS(=O)(=O)c1cc(F)c(F)cc1F	0.2 nM	61.6%	50.6%	361 nM	4.4 nM	70.1%		
CC1C(=O)N(Cc2ccc3ccccc3c2)c2c(/C=C/C(=O)NS(=O)(=O)c3cc(F)c(F)cc3F)cccc21 (stereo not drawn)	0.3 nM	13.7%	17.6%	19 nM	5.4 nM	5.1%		
CC1C(=O)N(Cc2ccc(F)c(F)c2)c2c(/C=C/C(=O)NS(=O)(=O)c3cccc(Cl)c3)cccc21 (stereo not drawn)	4 nM				39 nM			
CC1C(=O)N(Cc2ccc(Cl)cc2Cl)c2c(/C=C/C(=O)NS(=O)(=O)c3ccc(Cl)c(Cl)c3)cccc21 (stereo not drawn)	0.9 nM				9.8 nM			
O=C(/C=C/c1cccc2c1N(Cc1ccc(F)c(F)c1)C(=O)C2)NS(=O)(=O)c1cc(F)c(F)cc1F	0.7 nM				42 nM			
O=C(/C=C/c1cccc2c1N(Cc1ccc(F)c(F)c1)C(=O)C2)NS(=O)(=O)c1cc(Cl)c(Cl)s1	0.4 nM				55.4 nM			
CC1C(=O)N(Cc2ccc(Cl)cc2Cl)c2c(/C=C/C(=O)NS(=O)(=O)c3ccc(F)c(F)c3)cccc21 (stereo not drawn)	0.4 nM	64.7%	62.1%		3.3 nM	16%		
O=C(/C=C/c1cccc2c1N(Cc1ccc(Cl)cc1Cl)C(=O)C2(F)F)NS(=O)(=O)c1ccc(Cl)cc1	1.1 nM				251 nM		Active	> 800 nM
O=C(/C=C/c1cccc2c1N(Cc1ccc(F)c(F)c1)C(=O)C2(F)F)NS(=O)(=O)c1ccc(Cl)c(Cl)c1	1.3 nM						Active	> 800 nM
CC1C(=O)N(Cc2ccc(F)c(F)c2)c2c(/C=C/C(=O)NS(=O)(=O)c3ccc(Cl)c(Cl)c3)cccc21 (stereo not drawn)	0.9 nM				95.8 nM			
O=C(/C=C/c1cccc2c1N(Cc1ccc3ccccc3c1)C(=O)C2=O)NS(=O)(=O)c1cc(F)c(F)cc1F	0.6 nM				17.4 nM			
CC1C(=O)N(Cc2ccc(F)c(F)c2)c2c(/C=C/C(=O)NS(=O)(=O)c3cc(F)c(F)cc3F)cccc21 (stereo not drawn)	1.4 nM				10.7 nM			
